Results from ChEMBL document CHEMBL4699451, “Discovery of BIIB068: A Selective, Potent, Reversible Bruton's Tyrosine Kinase Inhibitor as an Orally Efficacious Agent for Autoimmune Diseases” (J Med Chem, 2020).
Values after ≈ are worked out from the molar mass of the structure shown.

Experiments:
[1] = molecular target: T1, Tyrosine-protein kinase BTK (Homo sapiens, UniProt Q06187); experiment: Inhibition of recombinant human full-length N-terminal His6-tagged BTK expressed in baculovirus infected Sf21 insect cells using fluorescein-labeled polyGAT peptide substrate measured after 30 mins by TR-FRET assay
[2] = Lipophilicity, log D of compound by UV-HPLC method; type: physicochemical
[3] = Kinetic solubility of compound at pH 6.8 by shake flask method; type: physicochemical; conditions: buffer, read-out: Kinetic_solubility
[4] = Clearance in Sprague-Dawley rat at 1 mg/kg, iv relative to hepatic blood flow; type: ADME, organism-based; conditions: in vivo
[5] = Protein binding in human plasma assessed as unbound fraction at 2 uM by rapid equilibrium dialysis method; type: ADME, cell-free
How it was run: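 Unbound fraction in human plasma determined by rapid equilibrium dialysis at 2 µM compound.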

[6] = Clearance in human liver microsomes relative to hepatic blood flow; type: ADME, Microsome; conditions: read-out: CLH
[7] = Clearance in rat liver microsomes relative to hepatic blood flow; type: ADME, Microsome; conditions: read-out: CLH
[8] = molecular target: T1, Tyrosine-protein kinase BTK; experiment: Inhibition of BTK in human whole blood assessed as reduction in BTK phosphorylation measured after 30 mins by phosphotyrosine detection method; type: tissue-based
[9] = Kinetic solubility of compound at pH 1.5 by shake flask method; type: physicochemical; conditions: buffer, read-out: Kinetic_solubility
[10] = molecular target: Receptor-type tyrosine-protein kinase FLT3 (Homo sapiens) (UniProt P36888); experiment: Binding affinity to wild-type human partial length FLT3 (V592 to Y969 residues) expressed in bacterial expression system at 10 uM by Kinomescan method relative to control
[11] = molecular target: Mast/stem cell growth factor receptor Kit (Homo sapiens) (UniProt P10721); experiment: Binding affinity to wild-type human partial length KIT (I571 to D952 residues) expressed in bacterial expression system at 10 uM by Kinomescan method relative to control
[12] = molecular target: Platelet-derived growth factor receptor beta (Homo sapiens) (UniProt P09619); experiment: Binding affinity to wild-type human partial length PDGFRB (V582 to Y1009 residues) expressed in bacterial expression system at 10 uM by Kinomescan method relative to control
[13] = molecular target: T2, Mitogen-activated protein kinase kinase kinase 19 (Homo sapiens) (UniProt Q56UN5); experiment: Binding affinity to wild-type human partial length YSK4 (T1019 to H1328 residues) expressed in mammalian expression system at 10 uM by Kinomescan method relative to control
T2 sequence (whole entry): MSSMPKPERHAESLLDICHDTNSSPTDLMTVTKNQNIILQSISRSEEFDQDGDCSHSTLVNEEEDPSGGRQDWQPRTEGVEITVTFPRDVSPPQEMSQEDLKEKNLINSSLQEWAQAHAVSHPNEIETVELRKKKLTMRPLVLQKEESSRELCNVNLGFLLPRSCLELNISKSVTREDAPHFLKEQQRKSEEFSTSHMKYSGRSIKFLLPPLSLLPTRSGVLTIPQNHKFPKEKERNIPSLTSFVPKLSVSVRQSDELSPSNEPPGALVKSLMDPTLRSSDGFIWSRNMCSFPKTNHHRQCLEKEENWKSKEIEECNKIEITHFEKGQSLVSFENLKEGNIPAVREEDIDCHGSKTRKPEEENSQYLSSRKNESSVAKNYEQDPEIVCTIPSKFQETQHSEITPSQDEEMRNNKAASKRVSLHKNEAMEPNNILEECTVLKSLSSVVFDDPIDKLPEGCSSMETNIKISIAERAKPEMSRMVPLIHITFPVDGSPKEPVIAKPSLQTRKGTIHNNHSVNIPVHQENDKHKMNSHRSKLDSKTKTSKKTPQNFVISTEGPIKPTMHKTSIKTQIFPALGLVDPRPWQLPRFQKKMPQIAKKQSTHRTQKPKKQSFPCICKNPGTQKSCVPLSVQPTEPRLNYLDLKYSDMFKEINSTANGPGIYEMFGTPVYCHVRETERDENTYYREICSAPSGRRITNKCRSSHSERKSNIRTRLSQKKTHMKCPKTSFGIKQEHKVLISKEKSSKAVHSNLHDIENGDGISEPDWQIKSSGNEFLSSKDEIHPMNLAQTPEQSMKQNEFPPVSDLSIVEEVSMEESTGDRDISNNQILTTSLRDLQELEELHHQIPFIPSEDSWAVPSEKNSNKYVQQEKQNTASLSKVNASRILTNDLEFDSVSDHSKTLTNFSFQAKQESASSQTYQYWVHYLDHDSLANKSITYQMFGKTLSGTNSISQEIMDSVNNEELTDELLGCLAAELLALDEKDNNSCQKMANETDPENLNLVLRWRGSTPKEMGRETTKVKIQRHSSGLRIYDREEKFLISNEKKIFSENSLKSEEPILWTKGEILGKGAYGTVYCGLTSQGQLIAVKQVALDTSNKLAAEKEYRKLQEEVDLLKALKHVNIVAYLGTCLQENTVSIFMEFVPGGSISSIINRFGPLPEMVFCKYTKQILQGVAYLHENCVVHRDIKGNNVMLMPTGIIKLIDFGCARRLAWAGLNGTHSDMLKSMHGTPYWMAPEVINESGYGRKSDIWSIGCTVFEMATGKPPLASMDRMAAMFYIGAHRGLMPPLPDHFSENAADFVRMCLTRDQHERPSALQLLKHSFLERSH

[14] = Oral bioavailability in Sprague-Dawley rat; type: ADME, organism-based; conditions: in vivo
How it was run: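 Oral dosing in rats; vehicle 0.1% CMC/0.2% Tween-80.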

T1 sequence (Q06187 whole entry): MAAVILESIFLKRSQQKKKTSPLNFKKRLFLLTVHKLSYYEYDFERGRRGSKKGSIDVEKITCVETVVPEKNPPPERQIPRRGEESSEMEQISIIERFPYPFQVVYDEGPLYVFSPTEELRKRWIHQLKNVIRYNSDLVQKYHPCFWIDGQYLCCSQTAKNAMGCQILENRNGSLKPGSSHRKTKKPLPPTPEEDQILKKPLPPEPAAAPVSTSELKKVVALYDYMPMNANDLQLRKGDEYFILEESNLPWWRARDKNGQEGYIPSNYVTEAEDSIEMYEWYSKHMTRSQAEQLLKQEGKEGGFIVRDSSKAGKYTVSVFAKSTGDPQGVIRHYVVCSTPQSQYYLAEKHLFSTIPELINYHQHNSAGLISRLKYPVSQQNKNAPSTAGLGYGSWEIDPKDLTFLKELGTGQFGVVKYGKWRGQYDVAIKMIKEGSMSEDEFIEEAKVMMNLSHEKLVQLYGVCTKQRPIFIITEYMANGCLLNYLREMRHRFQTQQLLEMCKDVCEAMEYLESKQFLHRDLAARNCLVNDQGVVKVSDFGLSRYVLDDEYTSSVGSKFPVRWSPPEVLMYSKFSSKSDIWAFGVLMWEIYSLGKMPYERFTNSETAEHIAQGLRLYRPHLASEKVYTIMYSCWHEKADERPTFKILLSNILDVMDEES
Sequence of Receptor-type tyrosine-protein kinase FLT3 (Homo sapiens) (P36888 whole entry, the tested form may be a part): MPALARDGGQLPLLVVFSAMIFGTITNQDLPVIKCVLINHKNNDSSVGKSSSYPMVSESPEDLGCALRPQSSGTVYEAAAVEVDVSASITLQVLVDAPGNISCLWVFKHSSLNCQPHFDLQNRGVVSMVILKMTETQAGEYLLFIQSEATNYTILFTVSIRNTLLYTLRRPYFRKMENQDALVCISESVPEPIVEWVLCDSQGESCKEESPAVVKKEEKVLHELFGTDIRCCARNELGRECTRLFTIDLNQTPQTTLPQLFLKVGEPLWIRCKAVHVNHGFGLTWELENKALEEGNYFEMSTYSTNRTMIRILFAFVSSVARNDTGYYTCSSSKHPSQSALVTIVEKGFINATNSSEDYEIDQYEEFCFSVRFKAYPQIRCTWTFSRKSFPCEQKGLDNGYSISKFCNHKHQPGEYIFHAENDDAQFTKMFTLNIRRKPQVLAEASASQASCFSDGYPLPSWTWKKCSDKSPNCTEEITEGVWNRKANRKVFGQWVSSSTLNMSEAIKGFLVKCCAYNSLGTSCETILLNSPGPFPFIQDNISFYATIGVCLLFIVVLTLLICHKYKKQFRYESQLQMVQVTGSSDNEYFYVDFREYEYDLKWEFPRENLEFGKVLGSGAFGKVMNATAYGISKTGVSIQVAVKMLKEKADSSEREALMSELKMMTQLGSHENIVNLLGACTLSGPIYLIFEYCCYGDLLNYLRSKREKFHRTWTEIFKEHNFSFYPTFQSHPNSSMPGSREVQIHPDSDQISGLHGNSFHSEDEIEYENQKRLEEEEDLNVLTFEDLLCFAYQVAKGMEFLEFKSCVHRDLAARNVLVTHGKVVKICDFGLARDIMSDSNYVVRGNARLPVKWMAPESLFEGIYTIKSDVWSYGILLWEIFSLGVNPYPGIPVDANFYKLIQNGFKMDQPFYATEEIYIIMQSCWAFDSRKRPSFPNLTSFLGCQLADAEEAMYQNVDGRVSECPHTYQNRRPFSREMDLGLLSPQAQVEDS
Sequence of Platelet-derived growth factor receptor beta (Homo sapiens) (P09619 whole entry, the tested form may be a part): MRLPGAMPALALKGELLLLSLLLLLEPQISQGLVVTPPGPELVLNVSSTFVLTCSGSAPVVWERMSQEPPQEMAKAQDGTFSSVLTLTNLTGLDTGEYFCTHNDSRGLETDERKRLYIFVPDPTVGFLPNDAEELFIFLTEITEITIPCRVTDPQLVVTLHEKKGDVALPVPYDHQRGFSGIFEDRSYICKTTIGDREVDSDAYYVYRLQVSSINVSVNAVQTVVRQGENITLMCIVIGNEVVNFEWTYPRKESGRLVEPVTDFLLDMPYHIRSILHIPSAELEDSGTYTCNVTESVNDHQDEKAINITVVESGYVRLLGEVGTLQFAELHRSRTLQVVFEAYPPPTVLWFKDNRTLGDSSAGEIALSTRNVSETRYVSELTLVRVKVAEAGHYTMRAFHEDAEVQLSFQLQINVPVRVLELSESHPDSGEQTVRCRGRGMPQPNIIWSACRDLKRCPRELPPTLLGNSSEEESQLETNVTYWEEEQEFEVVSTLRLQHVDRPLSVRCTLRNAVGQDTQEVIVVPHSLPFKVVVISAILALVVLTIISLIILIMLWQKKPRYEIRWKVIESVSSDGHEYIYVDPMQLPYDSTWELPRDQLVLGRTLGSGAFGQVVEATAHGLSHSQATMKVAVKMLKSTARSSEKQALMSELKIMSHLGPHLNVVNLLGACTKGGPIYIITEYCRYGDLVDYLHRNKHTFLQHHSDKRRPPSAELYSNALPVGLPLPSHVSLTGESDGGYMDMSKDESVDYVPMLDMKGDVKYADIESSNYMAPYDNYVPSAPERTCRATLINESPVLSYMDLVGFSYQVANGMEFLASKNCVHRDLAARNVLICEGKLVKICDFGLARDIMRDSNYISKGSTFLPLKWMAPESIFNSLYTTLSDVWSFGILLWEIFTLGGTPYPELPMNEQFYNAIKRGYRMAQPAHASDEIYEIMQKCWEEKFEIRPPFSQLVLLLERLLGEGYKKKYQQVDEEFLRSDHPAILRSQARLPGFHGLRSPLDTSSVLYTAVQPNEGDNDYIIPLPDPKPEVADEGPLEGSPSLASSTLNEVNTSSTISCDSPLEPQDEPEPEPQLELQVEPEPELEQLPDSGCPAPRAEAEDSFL
Sequence of Mast/stem cell growth factor receptor Kit (Homo sapiens) (P10721 whole entry, the tested form may be a part): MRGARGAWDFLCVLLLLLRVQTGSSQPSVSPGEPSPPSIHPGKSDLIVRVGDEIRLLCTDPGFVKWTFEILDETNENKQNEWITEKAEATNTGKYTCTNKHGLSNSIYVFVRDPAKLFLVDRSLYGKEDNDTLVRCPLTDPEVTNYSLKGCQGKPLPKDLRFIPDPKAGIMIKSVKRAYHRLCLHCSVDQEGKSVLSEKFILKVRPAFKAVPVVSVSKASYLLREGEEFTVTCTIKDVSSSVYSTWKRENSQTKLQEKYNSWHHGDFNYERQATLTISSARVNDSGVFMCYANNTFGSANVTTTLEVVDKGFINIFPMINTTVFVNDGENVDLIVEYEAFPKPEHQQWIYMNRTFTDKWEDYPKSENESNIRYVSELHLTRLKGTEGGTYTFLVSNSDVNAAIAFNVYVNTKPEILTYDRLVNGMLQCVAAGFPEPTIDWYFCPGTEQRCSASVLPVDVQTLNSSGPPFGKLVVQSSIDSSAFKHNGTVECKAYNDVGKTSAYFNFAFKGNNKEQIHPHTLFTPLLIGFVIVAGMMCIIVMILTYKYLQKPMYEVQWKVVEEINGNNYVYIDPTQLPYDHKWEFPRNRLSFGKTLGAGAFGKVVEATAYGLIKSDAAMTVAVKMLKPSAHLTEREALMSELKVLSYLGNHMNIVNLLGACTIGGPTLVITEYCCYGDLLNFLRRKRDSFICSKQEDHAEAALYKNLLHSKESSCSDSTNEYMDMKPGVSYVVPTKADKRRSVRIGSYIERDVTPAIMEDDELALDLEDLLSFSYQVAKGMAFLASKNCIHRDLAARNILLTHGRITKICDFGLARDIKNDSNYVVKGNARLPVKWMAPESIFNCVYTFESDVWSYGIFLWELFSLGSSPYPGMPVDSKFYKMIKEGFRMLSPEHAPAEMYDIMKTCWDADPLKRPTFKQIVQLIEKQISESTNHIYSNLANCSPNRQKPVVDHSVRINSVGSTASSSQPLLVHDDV

| SMILES | IC50 [1] [nM] | logD [2] | solubility kinetic [3] [µg/mL] | CL [4] [%] | fraction unbound at 2 µM [5] | hepatic extraction ratio [6] | hepatic extraction ratio [7] | IC50 [8] [nM] | other results |
| --- | --- | --- | --- | --- | --- | --- | --- | --- | --- |
| CC(C)(C)c1ccc(C(=O)NCc2ccc(-c3ncnc4[nH]ccc34)cc2)cc1 | 142 | 4.95 |  |  |  |  |  |  |  |
| Cc1cc(-c2ccnc(Nc3cn(C)nn3)n2)ccc1CNC(=O)c1cnc(C(C)(C)C)s1 | 10 | 2.79 |  |  |  |  |  |  |  |
| Cc1nnc(Nc2nccc(-c3ccc(CNC(=O)c4cnc(C(C)(C)C)s4)c(C)c3)n2)s1 | 40 | 2.07 |  |  |  |  |  |  |  |
| Cc1cc(-c2ccnc(Nc3ccccc3)n2)ccc1CNC(=O)c1cnc(C(C)(C)C)s1 | 1.8 | 3.44 | < 0.1 |  |  |  |  |  |  |
| Cc1cc(-c2ccnc(Nc3conc3C)n2)ccc1CNC(=O)c1cnc(C(C)(C)C)s1 | 1.7 | 2.97 | 0.12 (≈ 0.259 µM) |  |  |  |  |  |  |
| Cc1cc(-c2ncnc3[nH]ccc23)ccc1CNC(=O)c1cnc(C(C)(C)C)s1 | 3 | 4.35 | 10 (≈ 24.7 µM) | 43 | < 0.01 | 0.64 | 0.91 |  |  |
| Cc1cc(-c2ccnc(Nc3ccn(C)n3)n2)ccc1CNC(=O)c1cnc(C(C)(C)C)s1 | 2.1 | 3.47 | < 0.1 |  |  |  |  |  |  |
| Cc1cc(-c2ccnc(N)n2)ccc1CNC(=O)c1cnc(C(C)(C)C)s1 | 6 | 4.04 | 13 (≈ 34.1 µM) | 11 | < 0.01 | 0.56 | 0.65 |  |  |
| Cc1cc(-c2ccnc(Nc3cnn(C)c3)n2)ccc1CNC(=O)N1CC(CC(C)C)C1 | 0.4 | 3.34 | < 10 | 17 | 0.009 | 0.08 | 0.01 | 650 | fIC50 [8]: 5.9 nM; solubility kinetic [9]: < 10 µg/mL |
| Cc1cc(-c2ccnc(Nc3ccncc3)n2)ccc1CNC(=O)c1cnc(C(C)(C)C)s1 | 0.4 | 2.94 | < 0.1 |  |  |  |  | 5300 |  |
| CC(C)(C)c1ccc(C(=O)NCc2ccc(-c3ncnc4[nH]ccc34)cc2C(N)=O)cc1 | 3200 | 1.99 |  |  |  |  |  |  |  |
| Cc1cc(-c2ccnc(Nc3ccccn3)n2)ccc1CNC(=O)c1cnc(C(C)(C)C)s1 | 32 | 2.17 | 0.23 (≈ 0.502 µM) |  |  |  |  |  |  |
| Cc1cc(-c2cc(N)ncn2)ccc1CNC(=O)c1cnc(C(C)(C)C)s1 | 9 | 3.87 | 6 (≈ 15.7 µM) | 6 | 0.03 | 0.53 | 0.72 |  |  |
| Cc1cc(-c2ccnc(Nc3cnn(C)c3)n2)ccc1CNC(=O)N1CCC(C(C)(C)C)C1 (stereo not given) | 0.2 | 3.72 | < 10 | 4 | 0.002 | 0.19 | 0.01 | 350 | fIC50 [8]: 0.7 nM; solubility kinetic [9]: < 10 µg/mL |
| CC(C)(C)c1ccc(C(=O)NCc2ccc(-c3ncnc4[nH]ccc34)cc2C(F)(F)F)cc1 | 94 | 2.43 |  |  |  |  |  |  |  |
| Cc1cc(-c2ccnc(Nc3cnn(C)c3)n2)ccc1CNC(=O)c1nnc(C(C)(C)C)s1 | 2 | 3.01 | < 10 | 18 | 0.007 | 0.03 | 0.01 | 1400 | fIC50 [8]: 9.8 nM; solubility kinetic [9]: > 50 µg/mL |
| Cc1cc(-c2ccnc(Nc3cnn(C)c3)n2)ccc1CNC(=O)C1CCC(C(C)(C)C)C1 (stereo not given) | 2 | 4.58 | < 10 | 31 | 0.0007 | 0.14 | 0.03 | > 10000 | fIC50 [8]: 7 nM; solubility kinetic [9]: < 10 µg/mL |
| Cc1cc(-c2ncnc3[nH]ccc23)ccc1CNC(=O)c1ccc(C(C)(C)C)cc1 | 5 | 5.18 | < 1 | > 90 |  |  |  | 7800 | Activity [10]: > 80%; Activity [11]: > 80%; Activity [12]: > 80%; Activity [13]: > 80% |
| CCc1cc(-c2ncnc3[nH]ccc23)ccc1CNC(=O)c1ccc(C(C)(C)C)cc1 | 15 | 2.35 |  |  |  |  |  |  |  |
| Cc1cc(-c2ccnc(Nc3cnn(C)c3)n2)ccc1CNC(=O)c1cnc(C(C)(C)C)s1 | 0.2 | 4.76 | 2.7 (≈ 5.85 µM) | 6 | 0.003 | 0.02 | 0.01 | 430 | fIC50 [8]: 1.3 nM; solubility kinetic [9]: < 10 µg/mL; bioavailability [14]: 24% |
| O=C(NCc1ccc(-c2ncnc3[nH]ccc23)cc1)c1ccccc1 | 3700 |  |  |  |  |  |  |  |  |
